Test results published in ChEMBL document CHEMBL3627671, “Novel derivatives of nitro-substituted salicylic acids: Synthesis, antimicrobial activity and cytotoxicity” (Bioorg Med Chem, 2015).
Values after ≈ are worked out from the molar mass of the structure shown.

How the values were obtained:
[1] = system: Mycobacterium tuberculosis; assay: Antimycobacterial activity against Mycobacterium tuberculosis H37Rv 331/88 after 14 days; assay type: functional; conditions: H37Rv 331/88, 336 h
[2] = system: Mycobacterium tuberculosis; assay: Antimycobacterial activity against Mycobacterium tuberculosis H37Rv 331/88 after 21 days; assay type: functional; conditions: H37Rv 331/88, 504 h
Mycobacterium avium [3] = assay: Antimycobacterial activity against Mycobacterium avium 330/80 after 14 days; assay type: functional; conditions: 330/80, 336 h
Mycobacterium avium [4] = assay: Antimycobacterial activity against Mycobacterium avium 330/80 after 21 days; assay type: functional; conditions: 330/80, 504 h
Mycobacterium kansasii [5] = assay: Antimycobacterial activity against Mycobacterium kansasii 235/80 after 7 days; assay type: functional; conditions: 235/80, 168 h
How it was run: (§1)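 Šula's semisynthetic medium micromethod at 37 °C, read after 7, 14 and 21 days. The 1.0 McFarland suspension was diluted 10^-4. MIC determined. 6509/96 is a clinical isolate.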

Mycobacterium kansasii [6] = assay: Antimycobacterial activity against Mycobacterium kansasii 235/80 after 14 days; assay type: functional; conditions: 235/80, 336 h; how it was run: as §1
Mycobacterium kansasii [7] = assay: Antimycobacterial activity against Mycobacterium kansasii 235/80 after 21 days; assay type: functional; conditions: 235/80, 504 h; how it was run: as §1
Mycobacterium kansasii [8] = assay: Antimycobacterial activity against Mycobacterium kansasii 6509/96 after 7 days; assay type: functional; conditions: 6509/96, 168 h; how it was run: as §1
Mycobacterium kansasii [9] = assay: Antimycobacterial activity against Mycobacterium kansasii 6509/96 after 14 days; assay type: functional; conditions: 6509/96, 336 h; how it was run: as §1
Mycobacterium kansasii [10] = assay: Antimycobacterial activity against Mycobacterium kansasii 6509/96 after 21 days; assay type: functional; conditions: 6509/96, 504 h; how it was run: as §1
Staphylococcus aureus [11] = assay: Antibacterial activity against Staphylococcus aureus CCM 4516/08 after 24 hrs by microdilution broth method; assay type: functional; conditions: CCM 4516/08, 24 h
Staphylococcus aureus [12] = assay: Antibacterial activity against Staphylococcus aureus CCM 4516/08 after 48 hrs by microdilution broth method; assay type: functional; conditions: CCM 4516/08, 48 h
Staphylococcus aureus [13] = assay: Antibacterial activity against methicillin-resistant Staphylococcus aureus H 5996/08 after 24 hrs by microdilution broth method; assay type: functional; conditions: H 5996/08, 24 h
Staphylococcus aureus [14] = assay: Antibacterial activity against methicillin-resistant Staphylococcus aureus H 5996/08 after 48 hrs by microdilution broth method; assay type: functional; conditions: H 5996/08, 48 h
[15] = system: Staphylococcus epidermidis; assay: Antibacterial activity against Staphylococcus epidermidis H 6966/08 after 24 hrs by microdilution broth method; assay type: functional; conditions: H 6966/08, 24 h
How it was run: (§2)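 Mueller-Hinton broth microdilution (modified M07-A07), pH 7.4 (±0.2). Compounds dissolved in DMSO, tested at final 500 to 0.49 µmol/L. Inoculum in sterile water matched to 0.5 McFarland. Incubated in the dark, humid atmosphere, 35 °C, read at 24 and 48 h visually and at 540 nm. MIC taken as ≥95% growth reduction (IC95) versus control.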

[16] = system: Staphylococcus epidermidis; assay: Antibacterial activity against Staphylococcus epidermidis H 6966/08 after 48 hrs by microdilution broth method; assay type: functional; conditions: H 6966/08, 48 h; how it was run: as §2
Enterococcus sp. [17] = assay: Antibacterial activity against Enterococcus sp. J 14365/08 after 24 hrs by microdilution broth method; assay type: functional; conditions: J 14365/08, 24 h; how it was run: as §2
Enterococcus sp. [18] = assay: Antibacterial activity against Enterococcus sp. J 14365/08 after 48 hrs by microdilution broth method; assay type: functional; conditions: J 14365/08, 48 h; how it was run: as §2
Escherichia coli [19] = assay: Antibacterial activity against Escherichia coli CCM4517 after 24 hrs by microdilution broth method; assay type: functional; conditions: CCM4517, 24 h; how it was run: as §2
Escherichia coli [20] = assay: Antibacterial activity against Escherichia coli CCM4517 after 48 hrs by microdilution broth method; assay type: functional; conditions: CCM4517, 48 h; how it was run: as §2
Klebsiella pneumoniae [21] = assay: Antibacterial activity against Klebsiella pneumoniae D 11750/08 after 24 hrs by microdilution broth method; assay type: functional; conditions: D 11750/08, 24 h; how it was run: as §2
Klebsiella pneumoniae [22] = assay: Antibacterial activity against Klebsiella pneumoniae D 11750/08 after 48 hrs by microdilution broth method; assay type: functional; conditions: D 11750/08, 48 h; how it was run: as §2
Klebsiella pneumoniae [23] = assay: Antibacterial activity against ESBL-positive Klebsiella pneumoniae J 14368/08 after 24 hrs by microdilution broth method; assay type: functional; conditions: J 14368/08, 24 h; how it was run: as §2
Klebsiella pneumoniae [24] = assay: Antibacterial activity against ESBL-positive Klebsiella pneumoniae J 14368/08 after 48 hrs by microdilution broth method; assay type: functional; conditions: J 14368/08, 48 h; how it was run: as §2
Pseudomonas aeruginosa [25] = assay: Antibacterial activity against Pseudomonas aeruginosa CCM 1961 after 24 hrs by microdilution broth method; assay type: functional; conditions: CCM 1961, 24 h; how it was run: as §2
Pseudomonas aeruginosa [26] = assay: Antibacterial activity against Pseudomonas aeruginosa CCM 1961 after 48 hrs by microdilution broth method; assay type: functional; conditions: CCM 1961, 48 h; how it was run: as §2
Candida albicans [27] = assay: Antifungal activity against Candida albicans ATCC 44859 after 24 hrs by microdilution broth method; assay type: functional; conditions: ATCC 44859, 24 h
How it was run: (§3)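 CLSI M27-A3 broth microdilution in RPMI 1640 with glutamine, buffered to pH 7.0 with MOPS; DMSO diluent. Yeast inoculum 5 × 10^3 ± 0.2 CFU/mL. Moulds grown on Sabouraud agar 3–10 days before spore harvest, final inoculum 0.5-5 × 10^4 CFU/mL, checked in a Bürker chamber. Incubated dark, humid, 35 °C, read at 24 and 48 h visually and at 540 nm. MIC taken as ≥80% (yeasts) or ≥50% (filamentous) growth reduction versus control.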

Candida albicans [28] = assay: Antifungal activity against Candida albicans ATCC 44859 after 48 hrs by microdilution broth method; assay type: functional; conditions: ATCC 44859, 48 h; how it was run: as §3
Candida tropicalis [29] = assay: Antifungal activity against Candida tropicalis 156 after 24 hrs by microdilution broth method; assay type: functional; conditions: Candida tropicalis, 156, 24 h; how it was run: as §3
Candida tropicalis [30] = assay: Antifungal activity against Candida tropicalis 156 after 48 hrs by microdilution broth method; assay type: functional; conditions: Candida tropicalis, 156, 48 h; how it was run: as §3
Pichia kudriavzevii [31] = assay: Antifungal activity against Candida krusei E28 after 24 hrs by microdilution broth method; assay type: functional; conditions: E28, 24 h; how it was run: as §3
Pichia kudriavzevii [32] = assay: Antifungal activity against Candida krusei E28 after 48 hrs by microdilution broth method; assay type: functional; conditions: E28, 48 h; how it was run: as §3
Nakaseomyces glabratus [33] = assay: Antifungal activity against Candida glabrata 20/I after 24 hrs by microdilution broth method; assay type: functional; how it was run: as §3
Nakaseomyces glabratus [34] = assay: Antifungal activity against Candida glabrata 20/I after 48 hrs by microdilution broth method; assay type: functional; how it was run: as §3
Trichosporon asahii [35] = assay: Antifungal activity against Trichosporon asahii 1188 after 24 hrs by microdilution broth method; assay type: functional; conditions: Trichosporon asahii, 1188, 24 h; how it was run: as §3
Trichosporon asahii [36] = assay: Antifungal activity against Trichosporon asahii 1188 after 48 hrs by microdilution broth method; assay type: functional; conditions: Trichosporon asahii, 1188, 48 h; how it was run: as §3
Aspergillus fumigatus [37] = assay: Antifungal activity against Aspergillus fumigatus 231 after 24 hrs by microdilution broth method; assay type: functional; conditions: Aspergillus fumigatus, 231, 24 h; how it was run: as §3
Aspergillus fumigatus [38] = assay: Antifungal activity against Aspergillus fumigatus 231 after 48 hrs by microdilution broth method; assay type: functional; conditions: Aspergillus fumigatus, 231, 48 h; how it was run: as §3
Lichtheimia corymbifera [39] = assay: Antifungal activity against Absidia corymbifera 272 after 24 hrs by microdilution broth method; assay type: functional; conditions: Lichtheimia corymbifera, 272, 24 h; how it was run: as §3
Lichtheimia corymbifera [40] = assay: Antifungal activity against Absidia corymbifera 272 after 48 hrs by microdilution broth method; assay type: functional; conditions: Lichtheimia corymbifera, 272, 48 h; how it was run: as §3
[41] = system: Trichophyton mentagrophytes; assay: Antifungal activity against Trichophyton mentagrophytes 445 after 24 hrs by microdilution broth method; assay type: functional; conditions: Trichophyton mentagrophytes, 445, 24 h
[42] = system: Trichophyton mentagrophytes; assay: Antifungal activity against Trichophyton mentagrophytes 445 after 48 hrs by microdilution broth method; assay type: functional; conditions: Trichophyton mentagrophytes, 445, 48 h
HepG2 = assay: Cytotoxicity against human HepG2 cells after 24 hrs […]; assay type: cell-based; conditions: HepG2, 24 h
[43] = Selectivity index, ratio of CI50 for human HepG2 cells to MIC100 for Mycobacterium tuberculosis H37Rv 331/88

Q: Which results are given for O=C(Nc1ccc(Cl)c(Cl)c1)c1cc([N+](=O)[O-])ccc1O?
A: MIC [1]: 8 µM (≈ 2.62 µg/mL); MIC [2]: 16 µM (≈ 5.23 µg/mL); MIC (Mycobacterium avium [3]): 125 µM (≈ 40.9 µg/mL); MIC (Mycobacterium avium [4]): 125 µM (≈ 40.9 µg/mL); MIC (Mycobacterium kansasii [5]): 16 µM (≈ 5.23 µg/mL); MIC (Mycobacterium kansasii [6]): 32 µM (≈ 10.5 µg/mL); MIC (Mycobacterium kansasii [7]): 32 µM (≈ 10.5 µg/mL); MIC (Mycobacterium kansasii [8]): 32 µM (≈ 10.5 µg/mL); MIC (Mycobacterium kansasii [9]): 32 µM (≈ 10.5 µg/mL); MIC (Mycobacterium kansasii [10]): 32 µM (≈ 10.5 µg/mL); MIC (Staphylococcus aureus [11]): 31.2 µM (≈ 10.2 µg/mL); MIC (Staphylococcus aureus [12]): 31.2 µM (≈ 10.2 µg/mL); MIC (Staphylococcus aureus [13]): 31.2 µM (≈ 10.2 µg/mL); MIC (Staphylococcus aureus [14]): 31.2 µM (≈ 10.2 µg/mL); MIC [15]: 62.5 µM (≈ 20.4 µg/mL); MIC [16]: 62.5 µM (≈ 20.4 µg/mL); MIC (Enterococcus sp. [17]): 125 µM (≈ 40.9 µg/mL); MIC (Enterococcus sp. [18]): 125 µM (≈ 40.9 µg/mL); MIC (Escherichia coli [19]): > 500 µM; MIC (Escherichia coli [20]): > 500 µM; MIC (Klebsiella pneumoniae [21]): > 500 µM; MIC (Klebsiella pneumoniae [22]): > 500 µM; MIC (Klebsiella pneumoniae [23]): > 500 µM; MIC (Klebsiella pneumoniae [24]): > 500 µM; MIC (Pseudomonas aeruginosa [25]): > 500 µM; MIC (Pseudomonas aeruginosa [26]): > 500 µM; MIC (Candida albicans [27]): > 500 µM; MIC (Candida albicans [28]): > 500 µM; MIC (Candida tropicalis [29]): > 500 µM; MIC (Candida tropicalis [30]): > 500 µM; MIC (Pichia kudriavzevii [31]): > 500 µM; MIC (Pichia kudriavzevii [32]): > 500 µM; MIC (Nakaseomyces glabratus [33]): > 500 µM; MIC (Nakaseomyces glabratus [34]): > 500 µM; MIC (Trichosporon asahii [35]): > 500 µM; MIC (Trichosporon asahii [36]): > 500 µM; MIC (Aspergillus fumigatus [37]): > 500 µM; MIC (Aspergillus fumigatus [38]): > 500 µM; MIC (Lichtheimia corymbifera [39]): > 500 µM; MIC (Lichtheimia corymbifera [40]): > 500 µM; MIC [41]: 250 µM (≈ 81.8 µg/mL); MIC [42]: 250 µM (≈ 81.8 µg/mL); IC50 (HepG2): 8.9 µM; Selectivity Index [43]: 0.556
